Experimental data as given in ChEMBL document CHEMBL2046422, “Structure-activity relationship of nonacidic quinazolinone inhibitors of human microsomal prostaglandin synthase 1 (mPGES 1)” (J Med Chem, 2012).
One block for each compound: values may come before it.

Assays:
[1] = target: T1, Prostaglandin E synthase (Mus musculus) (UniProt Q9JM51); assay: Inhibition of mPGES-1 derived from LPS stimulated mouse RAW264.7 cells microsomal fraction using PGH2 as substrate at 5 uM preincubated for 30 mins prior to substrate addition measured after 1 min by LC-MS/MS analysis relative to control
T1 sequence (whole entry): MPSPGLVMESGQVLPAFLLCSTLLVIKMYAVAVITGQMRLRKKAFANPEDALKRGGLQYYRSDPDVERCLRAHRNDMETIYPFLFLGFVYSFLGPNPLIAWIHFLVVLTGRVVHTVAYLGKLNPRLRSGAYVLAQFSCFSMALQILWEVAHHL
Summary of the method: (§1)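 Microsomes came from RAW 264.7 cells stimulated with LPS for 16 h. They were prepared by sonication and ultracentrifugation in 0.1 M potassium phosphate, pH 7.4, with GSH and protease inhibitors, and resuspended with 2.5 mM GSH; protein was measured by Bradford. Compound was tested at the stated final concentration. PGE₂ was quantified by LC-MS/MS after solid-phase extraction with PGE₂-d₄/PGD₂-d₄ standards; SEM, n ≥ 3.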

[2] = target: T1, Prostaglandin E synthase (Mus musculus); assay: Inhibition of mPGES-1 derived from LPS stimulated mouse NIH3T3 cells microsomal fraction using PGH2 as substrate at 5 uM preincubated for 30 mins prior to substrate addition measured after 1 min by LC-MS/MS analysis relative to control
[3] = target: T2, Prostaglandin E synthase (Homo sapiens) (UniProt O14684); assay: Inhibition of mPGES-1 derived from IL1beta and TNFalpha stimulated human HeLa cells microsomal fraction using PGH2 as substrate at 1 uM preincubated for 30 mins prior to substrate addition measured after 1 min by LC-MS/MS analysis relative to control
T2 sequence (whole entry): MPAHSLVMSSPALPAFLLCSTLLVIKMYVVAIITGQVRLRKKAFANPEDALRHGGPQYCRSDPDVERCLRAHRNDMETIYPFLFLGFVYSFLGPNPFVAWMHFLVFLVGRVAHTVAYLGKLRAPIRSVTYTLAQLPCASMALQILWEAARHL
Summary of the method: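 Microsomes were pelleted by ultracentrifugation and resuspended in buffer with 2.5 mM GSH; protein was measured by Bradford. PGE₂ was read by LC-MS/MS after solid-phase extraction with deuterated standards; n ≥ 3.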

[4] = target: T1, Prostaglandin E synthase (Mus musculus); assay: Inhibition of mPGES-1 derived from LPS stimulated mouse RAW264.7 cells microsomal fraction using PGH2 as substrate at 1 uM preincubated for 30 mins prior to substrate addition measured after 1 min by LC-MS/MS analysis relative to control; summary of the method: as §1
[5] = target: T1, Prostaglandin E synthase (Mus musculus); assay: Inhibition of mPGES-1 derived from LPS stimulated mouse NIH3T3 cells microsomal fraction using PGH2 as substrate at 1 uM preincubated for 30 mins prior to substrate addition measured after 1 min by LC-MS/MS analysis relative to control
[6] = target: T3, Prostaglandin G/H synthase 1 (Ovis aries) (UniProt P05979); assay: Inhibition of ovine COX1-mediated PGE2 synthesis using PGH2 as substrate at 1 uM by LC-MS/MS analysis relative to control
T3 sequence (whole entry): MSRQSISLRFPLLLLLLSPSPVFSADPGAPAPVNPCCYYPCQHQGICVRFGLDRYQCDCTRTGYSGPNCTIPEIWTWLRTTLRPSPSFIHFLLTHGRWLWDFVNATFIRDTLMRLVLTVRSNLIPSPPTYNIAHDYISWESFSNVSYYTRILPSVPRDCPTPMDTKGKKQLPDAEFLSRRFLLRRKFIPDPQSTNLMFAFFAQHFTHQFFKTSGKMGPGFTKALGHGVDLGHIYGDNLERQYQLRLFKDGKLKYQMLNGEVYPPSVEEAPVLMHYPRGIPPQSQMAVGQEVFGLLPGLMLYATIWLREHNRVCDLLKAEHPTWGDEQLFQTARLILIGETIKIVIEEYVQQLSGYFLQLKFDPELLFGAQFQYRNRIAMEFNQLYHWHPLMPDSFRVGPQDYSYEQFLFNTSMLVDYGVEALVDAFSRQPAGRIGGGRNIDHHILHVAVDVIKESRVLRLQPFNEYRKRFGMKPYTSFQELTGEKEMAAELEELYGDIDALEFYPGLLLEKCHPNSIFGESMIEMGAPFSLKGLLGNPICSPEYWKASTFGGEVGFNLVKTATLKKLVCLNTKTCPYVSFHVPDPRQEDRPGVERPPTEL
Summary of the method: (§2)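 Direct enzyme test with a COX inhibitor screening kit, run per the kit protocol: COX-1 was ovine, COX-2 human recombinant. […] Prostaglandins were quantified by LC-MS/MS after solid-phase extraction. Mean of n ≥ 3.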

[7] = target: T4, Prostaglandin G/H synthase 2 (Homo sapiens) (UniProt P35354); assay: Inhibition of human recombinant COX2-mediated PGE2 synthesis using PGH2 as substrate at 1 uM by LC-MS/MS analysis relative to control; summary of the method: as §2
T4 sequence (whole entry): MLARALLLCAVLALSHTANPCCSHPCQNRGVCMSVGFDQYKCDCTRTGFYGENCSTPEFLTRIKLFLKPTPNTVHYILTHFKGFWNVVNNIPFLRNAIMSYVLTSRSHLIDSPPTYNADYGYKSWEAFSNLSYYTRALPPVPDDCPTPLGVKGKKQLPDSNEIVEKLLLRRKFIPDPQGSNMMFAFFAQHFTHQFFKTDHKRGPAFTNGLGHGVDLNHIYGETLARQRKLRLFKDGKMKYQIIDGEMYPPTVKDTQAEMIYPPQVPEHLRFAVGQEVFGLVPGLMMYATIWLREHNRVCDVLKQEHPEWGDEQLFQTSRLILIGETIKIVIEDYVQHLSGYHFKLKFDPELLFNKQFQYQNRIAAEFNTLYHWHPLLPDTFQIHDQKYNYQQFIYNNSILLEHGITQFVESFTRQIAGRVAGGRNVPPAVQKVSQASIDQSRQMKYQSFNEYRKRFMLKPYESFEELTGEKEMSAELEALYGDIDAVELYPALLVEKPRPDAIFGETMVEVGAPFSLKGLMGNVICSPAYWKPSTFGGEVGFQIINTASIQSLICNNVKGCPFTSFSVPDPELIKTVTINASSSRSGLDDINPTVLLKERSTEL

[8] = system: HeLa; assay: Cytotoxicity against IL1beta and TNFalpha-stimulated human HeLa cells at 1 to 10 uM after 24 hrs by WST1 assay; type: cell-based
Summary of the method: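 HeLa cells were seeded at 3 × 10³ per well and grown 24 h at 37 °C. They were then stimulated with IL-1β (1 ng/mL) + TNFα (5 ng/mL) while treated with compound at 1, 10 or 100 μM, or DMSO, for 24 h. WST-1 was added for 90–150 min and absorbance read at 450 nm against 620 nm. Viability is percent of DMSO control, SEM, n ≥ 3.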

[9] = target: Prostaglandin G/H synthase 1 (Homo sapiens) (UniProt P23219); assay: Inhibition of COX1 in human whole blood assessed as residual TXB2 level at 10 uM after 1 hr by LC-MS/MS analysis relative to control
Summary of the method: (§3)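 Human venous blood was drawn without additives, and compound was added. Samples clotted at 37 °C for 1 h; negative controls were chilled on ice at once. After 5 min on ice, plasma was separated at 4 °C. It was mixed with H₃PO₄, EDTA, BHT and deuterated internal standards, then put through solid-phase extraction. TXB₂ and PGD₂ were measured by LC-MS/MS, relative to vehicle-treated blood.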

[10] = target: Prostaglandin G/H synthase 1 (Homo sapiens) (UniProt P23219); assay: Inhibition of COX1 in human whole blood assessed as residual PGD2 level at 10 uM after 1 hr by LC-MS/MS analysis relative to control; summary of the method: as §3
[11] = target: T4, Prostaglandin G/H synthase 2 (Homo sapiens); assay: Inhibition of COX2 in LPS-stimulated human whole blood assessed as residual PGE2 level at 100 uM preincubated for 15 mins prior to LPS-stimulation measured after 24 hrs by LC-MS/MS analysis relative to control
Summary of the method: (§4)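 Human whole blood received compound in DMSO plus acetylsalicylic acid (10 μg/mL) to block COX-1, 15 min at 37 °C. LPS (10 μg/mL final) in autologous plasma was added to induce COX-2/mPGES-1, and blood was incubated 24 h at 37 °C. Samples were chilled on ice 5 min, and plasma prostaglandins were extracted by solid-phase extraction and quantified by LC-MS/MS. Values are relative to vehicle.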

[12] = target: T5, 5-lipoxygenase/FLAP (Homo sapiens) (UniProt P09917+P20292); assay: Inhibition of 5-lipoxygenase/FLAP in calcium ionophore-stimulated human whole blood assessed as residual LTB4 level at 10 uM preincubated for 15 mins prior to calcium ionophore-stimulation measured after 15 mins by LC-MS/MS analysis; type: protein-complex assay
Summary of the method: (§5)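 Heparinized human whole blood (500 μL) was preincubated with compound for 15 min at 37 °C. It was then stimulated with 20 μM calcium ionophore A23187 in autologous plasma for 15 min at 37 °C and chilled on ice for 5 min. Plasma was collected by centrifugation at 4 °C. Eicosanoids were recovered by liquid–liquid extraction with deuterated internal standards and quantified by LC-MS/MS (MRM). Levels are relative to vehicle-treated blood.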

[13] = target: T4, Prostaglandin G/H synthase 2 (Homo sapiens); assay: Inhibition of COX2 in LPS-stimulated human whole blood assessed as residual PGF2alpha level at 100 uM preincubated for 15 mins prior to LPS-stimulation measured after 24 hrs by LC-MS/MS analysis relative to control; summary of the method: as §4
[14] = target: T5, 5-lipoxygenase/FLAP (Homo sapiens); assay: Inhibition of 5-lipoxygenase/FLAP in calcium ionophore-stimulated human whole blood assessed as residual 12(s)HETE level at 10 uM preincubated for 15 mins prior to calcium ionophore-stimulation measured after 15 mins by LC-MS/MS analysis; type: protein-complex assay; summary of the method: as §5
[15] = target: T5, 5-lipoxygenase/FLAP (Homo sapiens); assay: Inhibition of 5-lipoxygenase/FLAP in calcium ionophore-stimulated human whole blood assessed as 5(s)HETE level at 10 uM preincubated for 15 mins prior to calcium ionophore-stimulation measured after 15 mins by LC-MS/MS analysis; type: protein-complex assay; set-up: scale not given: the % may be the effect or the level left; summary of the method: as §5
[16] = target: T5, 5-lipoxygenase/FLAP (Homo sapiens); assay: Inhibition of 5-lipoxygenase/FLAP in calcium ionophore-stimulated human whole blood assessed as residual 15(s)HETE level at 10 uM preincubated for 15 mins prior to calcium ionophore-stimulation measured after 15 mins by LC-MS/MS analysis; type: protein-complex assay; summary of the method: as §5
[17] = target: T5, 5-lipoxygenase/FLAP (Homo sapiens); assay: Inhibition of 5-lipoxygenase/FLAP in calcium ionophore-stimulated human whole blood assessed as residual (+/-)11HETE level at 10 uM preincubated for 15 mins prior to calcium ionophore-stimulation measured after 15 mins by LC-MS/MS analysis; type: protein-complex assay; summary of the method: as §5
[18] = target: T2, Prostaglandin E synthase (Homo sapiens); assay: Inhibition of mPGES-1 in IL1beta and TNFalpha-stimulated human HeLa cells assessed as PGE2 level after 24 hrs by LC-MS/MS analysis; type: cell-based
Summary of the method: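 HeLa cells (2 × 10⁴) were grown 24 h at 37 °C. The medium was then replaced with IL-1β (1 ng/mL) + TNFα (5 ng/mL), or PBS for unstimulated controls, together with compound at 1, 10 or 100 μM, or DMSO, for 24 h at 37 °C. Supernatant PGE₂ was quantified by LC-MS/MS after solid-phase extraction with deuterated standards. Inhibition is percent of DMSO control corrected for unstimulated background, SEM, n ≥ 3.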

Sequence of Prostaglandin G/H synthase 1 (Homo sapiens) (P23219 whole entry): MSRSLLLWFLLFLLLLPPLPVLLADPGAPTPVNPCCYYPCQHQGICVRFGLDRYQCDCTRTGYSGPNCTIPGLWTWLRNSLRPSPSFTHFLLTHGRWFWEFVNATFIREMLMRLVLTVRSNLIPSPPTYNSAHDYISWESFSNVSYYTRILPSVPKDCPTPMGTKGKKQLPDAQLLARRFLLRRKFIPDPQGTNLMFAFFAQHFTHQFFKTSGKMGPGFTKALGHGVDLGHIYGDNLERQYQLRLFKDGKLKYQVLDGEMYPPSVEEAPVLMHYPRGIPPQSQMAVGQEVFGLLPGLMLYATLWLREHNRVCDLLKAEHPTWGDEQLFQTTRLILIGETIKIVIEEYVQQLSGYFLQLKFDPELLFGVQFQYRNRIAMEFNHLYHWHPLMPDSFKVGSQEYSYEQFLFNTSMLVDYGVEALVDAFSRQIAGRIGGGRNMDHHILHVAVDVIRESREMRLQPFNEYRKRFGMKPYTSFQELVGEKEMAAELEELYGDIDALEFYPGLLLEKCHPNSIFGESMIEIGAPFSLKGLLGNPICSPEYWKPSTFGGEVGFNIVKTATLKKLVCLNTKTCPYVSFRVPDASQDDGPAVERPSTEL

SMILES: CCCCCCC(Sc1nc(Cl)cc(Nc2cccc(C)c2C)n1)C(=O)O (stereo not given)
inhibition [1]: 66.2%
inhibition [2]: 62.9%

SMILES: CCCc1nc2ccc(NC(=O)C(C)(C)C)cc2c(=O)n1Cc1ccc(-c2cccc(Cl)c2)cc1
inhibition [3]: 18.8%

SMILES: CCCc1nc2ccc(NC(=O)CCc3ccccc3)cc2c(=O)n1Cc1ccc(-c2cccc(Cl)c2)cc1
inhibition [3]: 32.7%

SMILES: O=C(Nc1ccc2nc(Cc3ccccc3)n(Cc3cccc(Cl)c3)c(=O)c2c1)c1ccccc1Cl
inhibition [3]: 67.2%
inhibition [4]: 3.8%
inhibition [5]: 17.8%
inhibition [6]: < 0%
inhibition [7]: < 0%
Activity [8]: Non-toxic
inhibition [18]: Dose-dependent effect

SMILES: CCCc1nc2ccc(NC(=O)c3ccc(Cl)cc3)cc2c(=O)n1Cc1ccc(-c2cccc(Cl)c2)cc1
inhibition [3]: 14.7%

SMILES: Cc1ccccc1C(=O)Nc1cc2c(=O)n(Cc3ccccc3)c(C)nc2cc1N1CCCC1
inhibition [3]: 37.1%

The next lines start with results.

inhibition [4]: 15.2%
inhibition [5]: 6.6%
inhibition [6]: 16.1%
inhibition [7]: < 0%
Activity [9]: 86.1%
Activity [10]: 89%
Activity [11]: 34.2%
Activity [12]: 91.3%
Activity [13]: 73.4%
Activity [14]: 82.7%
Activity [15]: 88.1%
Activity [16]: 78.3%
Activity [17]: 75.4%
SMILES: CCCc1nc2ccc(NC(=O)c3ccccc3Cl)cc2c(=O)n1Cc1ccccc1Cl
Activity [8]: Non-toxic

inhibition [3]: 61.3%
SMILES: CCCc1nc2ccc(NC(=O)c3ccccc3Cl)cc2c(=O)n1Cc1ccc(-c2ccccc2OC)cc1

inhibition [3]: 30%
SMILES: CCCc1nc2ccc(NC(=O)c3ccccc3F)cc2c(=O)n1Cc1ccc(-c2cccc(Cl)c2)cc1

inhibition [3]: 41.9%
SMILES: Cc1nc2ccc(NC(=O)c3ccccc3Cl)cc2c(=O)n1Cc1ccc(-c2cccc(Cl)c2)cc1
